ChEMBL document CHEMBL1122250, “Synthesis and bacterial metabolism of cis- and trans-2-alkyl analogues of sodium cyclamate” (1983)

Tests used:
Rattus norvegicus [1] = organism: Rattus norvegicus; assay: Evaluated for the amine formed (during conversion of N-cycloalkylsulfamates to cycloalkylamines) in 10 mL incubation in cyclamate-fed rats; assay type: functional
Summary of the method: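 Rats drank 1% sodium cyclamate for at least 6 weeks; only cyclamate converters were used. Fresh feces (~5 g) were suspended in prereduced anaerobic minimal medium (pH 7 ± 0.2), and the washed bacterial pellet was resuspended. 1.0 mL suspension plus 9 mL medium and 100 mg sulfamate ran 22–24 h at 44–45 °C with CO2 bubbling. Amine was converted to phenylurea with phenyl isocyanate and quantified by HPLC-UV 240 nm against an external standard. Reported as µg per 10 mL.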

Rattus norvegicus [2] = organism: Rattus norvegicus; assay: Evaluated for the amine formed (during conversion of N-cycloalkylsulfamates to cycloalkylamines) in 10 mL incubation in Control rats; assay type: functional
Summary of the method: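 Fresh feces (~5 g) from control rats were suspended in prereduced anaerobic minimal medium (pH 7 ± 0.2), spun at low then high speed, and the pellet resuspended. 1.0 mL suspension plus 9 mL medium and 100 mg sulfamate ran 22–24 h at 44–45 °C with CO2 bubbling. Amine was extracted at pH 10 into CH2Cl2, derivatized with phenyl isocyanate, and read by HPLC-UV 240 nm against an external standard. Reported as total µg per 10 mL.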

Row | SMILES | Amine formed (Rattus norvegicus [1]) [µg] | Amine formed (Rattus norvegicus [2]) [µg]
1 | CC1CCCCC1NS(=O)(=O)[O-].[Na+] (cis isomer) | 457 | 402
2 | CC1CCCCC1NS(=O)(=O)[O-].[Na+] (stereo in doubt) | 42 | 0
3 | CCC1CCCCC1NS(=O)(=O)[O-].[Na+] (stereo in doubt) | 35 | –
4 | CC(C)C1CCCCC1NS(=O)(=O)[O-].[Na+] (stereo in doubt) | 37.5 | 27.9
5 | CCC1CCCCC1NS(=O)(=O)[O-].[Na+] (trans isomer) | 57 | 0
6 | CC(C)C1CCCCC1NS(=O)(=O)[O-].[Na+] (trans isomer) | 0 | 0
7 | O=S(=O)([O-])NC1CCCCC1.[Na+] [SODIUM CYCLAMATE] | 39 | 0
